The source of these data is ChEMBL document CHEMBL1137287, “Peptidyl-urea based inhibitors of soluble epoxide hydrolases” (Bioorg Med Chem Lett, 2006).

A short description of series [1]: Plasma concentration in dog at 0.3 mg/kg, po after 30 min. It is filed as ADME, organism-based, Canis lupus familiaris. More on the design: dose 0.3 mg/kg, route oral. The method in brief:
(§1)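 Dogs given oral dose of 0.3 mg/kg per inhibitor, three different inhibitors per dog per experiment, formulated at 6 mg/mL in triglycerides (tristearate, 6 mL). AUC estimated from plasma concentration (nM) versus time (min) plot.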

A short description of series [2]: Plasma concentration in dog at 0.3 mg/kg, po after 240 min. It is filed as ADME, organism-based, Canis lupus familiaris. More on the design: dose 0.3 mg/kg, route oral. The method in brief:
as §1

A short description of series [3]: Plasma concentration in dog at 0.3 mg/kg, po after 15 min. Set-up: dose 0.3 mg/kg, route oral. The class given is ADME, organism-based, Canis lupus familiaris. Summed up: as §1
The nature of series [4]: Plasma concentration in dog at 0.3 mg/kg, po after 360 min. The class given is ADME, organism-based, Canis lupus familiaris. More on the design: dose 0.3 mg/kg, route oral. The method in brief:
as §1

A short description of series [5]: Plasma concentration in dog at 0.3 mg/kg, po after 480 min. More on the design: dose 0.3 mg/kg, route oral. It is filed as ADME, organism-based, Canis lupus familiaris. The method in brief: as §1
Series [6] can be described thus: Plasma concentration in dog at 0.3 mg/kg, po after 60 min. The class given is ADME, organism-based, Canis lupus familiaris. Set-up: dose 0.3 mg/kg, route oral. Summed up: as §1
Series [7] is described as follows: Plasma concentration in dog at 0.3 mg/kg, po after 300 min. The class given is ADME, organism-based, Canis lupus familiaris. Set-up: dose 0.3 mg/kg, route oral. Summed up:
as §1

Series [8] can be described thus: Plasma concentration in dog at 0.3 mg/kg, po after 120 min. The class given is ADME, organism-based, Canis lupus familiaris. Set-up: dose 0.3 mg/kg, route oral. Summed up:
as §1

A short description of series [9]: Plasma concentration in dog at 0.3 mg/kg, po after 180 min. It is filed as ADME, organism-based, Canis lupus familiaris. More on the design: dose 0.3 mg/kg, route oral. The method in brief:
as §1

Series [10] addresses T1, Bifunctional epoxide hydrolase 2 (Mus musculus, UniProt P34914).
T1 sequence (P34914 whole entry): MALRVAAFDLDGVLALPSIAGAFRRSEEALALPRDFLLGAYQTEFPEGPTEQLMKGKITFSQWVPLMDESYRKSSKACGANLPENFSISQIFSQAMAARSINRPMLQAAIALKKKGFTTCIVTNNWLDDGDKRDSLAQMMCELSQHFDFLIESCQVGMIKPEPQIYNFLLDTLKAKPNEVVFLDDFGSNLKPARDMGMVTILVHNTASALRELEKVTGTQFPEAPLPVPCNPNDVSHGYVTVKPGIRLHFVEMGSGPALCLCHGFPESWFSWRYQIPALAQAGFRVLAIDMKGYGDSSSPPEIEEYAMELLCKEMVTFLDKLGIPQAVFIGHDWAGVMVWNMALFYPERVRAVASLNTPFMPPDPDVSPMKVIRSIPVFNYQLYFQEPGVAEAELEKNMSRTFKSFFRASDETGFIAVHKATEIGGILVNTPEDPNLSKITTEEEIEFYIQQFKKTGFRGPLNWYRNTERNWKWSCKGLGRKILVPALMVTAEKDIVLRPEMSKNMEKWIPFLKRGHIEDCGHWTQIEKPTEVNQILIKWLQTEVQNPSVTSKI
The series is described as follows: Inhibition of mouse recombinant soluble Epoxide hydrolase.

For series [11], the target named is T2, Bifunctional epoxide hydrolase 2 (Homo sapiens, UniProt P34913).
T2 sequence (P34913 whole entry): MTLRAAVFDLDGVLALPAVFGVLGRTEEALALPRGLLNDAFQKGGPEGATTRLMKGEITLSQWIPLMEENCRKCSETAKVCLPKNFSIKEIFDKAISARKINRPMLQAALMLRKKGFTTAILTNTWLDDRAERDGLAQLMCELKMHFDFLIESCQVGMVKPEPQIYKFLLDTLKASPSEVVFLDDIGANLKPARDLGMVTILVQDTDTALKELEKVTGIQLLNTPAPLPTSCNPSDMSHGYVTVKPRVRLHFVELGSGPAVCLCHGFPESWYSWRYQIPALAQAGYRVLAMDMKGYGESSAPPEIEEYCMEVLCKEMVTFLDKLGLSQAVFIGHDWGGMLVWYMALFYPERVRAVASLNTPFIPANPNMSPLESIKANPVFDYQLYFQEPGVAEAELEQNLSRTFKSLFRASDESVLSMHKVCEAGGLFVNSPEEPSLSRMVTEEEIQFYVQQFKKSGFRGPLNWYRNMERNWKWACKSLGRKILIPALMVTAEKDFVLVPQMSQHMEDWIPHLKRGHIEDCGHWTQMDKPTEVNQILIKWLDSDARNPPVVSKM
The series is described as follows: Inhibition of human recombinant soluble Epoxide hydrolase.

Series [12] can be described thus: Solubility in sodium phosphate buffer at pH 7.4. It is filed as physicochemical. The method in brief:
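Solubility measured in sodium phosphate buffer, 100 mM, pH 7.4, following a previously described procedure.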

Series [13] can be described thus: AUC in dog at 0.3 mg/kg, po. The class given is ADME, organism-based, Canis lupus familiaris. Set-up: dose 0.3 mg/kg, route oral. Conditions: plasma. The method in brief: as §1

Molecules are shown by their SMILES.

In series [1], `O=C(O)CCCCCCCCCCCNC(=O)NC12CC3CC(CC(C3)C1)C2` had a concentration at 0.5 h of 20.4 nM. Further, the concentration at 4 h in [2] worked out at 6.12 nM. In series [3], this compound showed a concentration at 0.25 h of 6.97 nM. The same compound showed a concentration at 6 h in [4] of 1.17 nM. The same compound registered a concentration at 8 h in series [5] of 0.86 nM. The same compound registered a concentration at 1 h in series [6] of 30.7 nM. The concentration at 5 h in series [7] worked out at 1.61 nM. In addition, the concentration at 2 h in series [8] worked out at 26.3 nM. The same compound came in with a concentration at 3 h in series [9] of 13.4 nM.
Take `CC(C)[C@H](NC(=O)CCCCCNC(=O)NC1CCCCC1)C(=O)O`: the values for the IC50 in series [10] and in series [11] were 0.56 µM and 41 µM, respectively. Moreover, in [12], the solubility was > 500 µM.
With `NC(N)=NCCC[C@H](NC(=O)CNC(=O)NC1CCCCC1)C(=O)O`, the IC50 in [10] and in [11] was > 100 µM each time. Moreover, in [12], the solubility is > 500 µM.
With `O=C(O)CC[C@H](NC(=O)CNC(=O)NC1CCCCC1)C(=O)O`, the IC50 in series [10] and in series [11] was > 100 µM each time. Besides, the solubility in series [12] was > 500 µM.
Turning to `CC(C)[C@H](NC(=O)CCCNC(=O)NC1CCCCC1)C(=O)O`, the IC50 in [10] was found to be 1.4 µM; in series [11] it was 17 µM. Besides, the solubility in series [12] was > 500 µM.
Consider `N=C(N)NCCC[C@H](NC(=O)CCCNC(=O)NC1CCCCC1)C(=O)O`, for which the IC50 worked out at 1 µM in [10] and 25 µM in [11]. Also, in [12], the solubility was > 500 µM.
Regarding `O=C(CCCCCNC(=O)NC1CCCCC1)N[C@@H](Cc1cnc[nH]1)C(=O)O`, the IC50 is 0.06 µM in series [10] and > 100 µM in [11]. For the same compound, the solubility in series [12] was > 500 µM.
For `O=C(CNC(=O)NC1CCCCC1)N[C@@H](Cc1ccccc1)C(=O)O`, in that order: 18 µM, > 100 µM and > 500 µM.
Consider `CC(C)[C@H](NC(=O)CNC(=O)NC1CCCCC1)C(=O)O`, for which the half-maximal inhibitory concentration (IC50) in [10] and in series [11] was > 100 µM throughout. Moreover, in series [12], the solubility is > 500 µM.
Turning to `O=C(O)CCCNC(=O)NC1CCCCC1`, the IC50 in [10] worked out at 1.9 µM; in [11], 36 µM.
On to `NC(N)=NCCC[C@H](NC(=O)CCCCCNC(=O)NC1CCCCC1)C(=O)O`, for which the IC50 in series [10] is 0.23 µM; in series [11], > 100 µM. The solubility in series [12] was > 500 µM.
As for `COC(=O)CCCCCNC(=O)NC1CCCCC1`, the half-maximal inhibitory concentration (IC50) in series [10] came out at 0.11 µM; in [11], 3.2 µM.
Consider `O=C(CCCNC(=O)NC1CCCCC1)N[C@@H](Cc1ccccc1)C(=O)O`, for which the IC50 in series [10] was 1.6 µM; in series [11], 21 µM. The solubility in series [12] was > 500 µM.
The compound `O=C(CCCCCNC(=O)NC12CC3CC(CC(C3)C1)C2)N[C@@H](Cc1ccccc1)C(=O)N[C@@H](Cc1c[nH]c2ccccc12)C(=O)O` displayed a concentration at 0.5 h in [1] of 0.82 nM. The concentration at 0.25 h in series [3] was found to be 0.62 nM. Further, the concentration at 1 h in series [6] stood at 0.33 nM. Also, in series [11], the Ki is 0.015 µM. In addition, the AUC in series [13] is < 1.67 nM·h. Further, the solubility in series [12] is > 500 µM.
Turning to `O=C(O)CC[C@H](NC(=O)CCCNC(=O)NC1CCCCC1)C(=O)O`, the results for the IC50 in [10] and in series [11] were 1.7 µM and 24 µM, respectively. Besides, the solubility in series [12] was > 500 µM.
As to `O=C(CCCNC(=O)NC1CCCCC1)N[C@@H](Cc1cnc[nH]1)C(=O)O`, the IC50 in series [10] was 0.05 µM; in series [11], 30 µM. The solubility in [12] is > 500 µM.
`O=C(O)CC[C@H](NC(=O)CCCCCNC(=O)NC1CCCCC1)C(=O)O`: the IC50 was 51 µM in series [10] and > 100 µM in series [11]. In addition, in series [12], the solubility was > 500 µM.
As to `O=C(CNC(=O)NC1CCCCC1)N[C@@H](Cc1cnc[nH]1)C(=O)O`, the IC50 in [10] was 36 µM; in series [11] it was > 100 µM. Further, the solubility in series [12] is > 500 µM.
On to `O=C(O)CCCCCNC(=O)NC1CCCCC1`, for which the IC50 in series [10] is 24 µM; in series [11], > 100 µM.
For `O=C(O)CNC(=O)NC1CCCCC1`, in that order: > 100 µM and > 100 µM.
With `O=C(CCCCCNC(=O)NC1CCCCC1)N[C@@H](Cc1ccccc1)C(=O)O` (stereo in doubt; form 1), the IC50 in series [10] came out at 0.15 µM; in [11], 2.7 µM.

Usually IC50 stands for the midpoint of a concentration-inhibition curve. For orientation: solubility means how much of the substance goes into solution per volume. A word on the Ki: it is the equilibrium dissociation constant of an inhibitor or competing ligand from its target. Broadly, the AUC is the area under the concentration-time curve, a measure of exposure. Low readings indicate less exposure, high ones more exposure.
